{"source": "paper PMC5308454", "about": "(MedChemComm, 2016)", "key": {"[1]": {"test_system": "tubulin", "experiment": "Inhibition of tubulin polymerization", "format": "biochemical", "details": "read-out: Inhibition of tubulin polymerization IC50; ± SD"}, "[2]": {"test_system": "SK-OV-3", "experiment": "SRB cytotoxicity assay, SK-OV-3", "format": "cell-based, human", "details": "read-out: GI50 SRB assay SK-OV-3; average of n ≥ 3 independent determinations"}, "[3]": {"test_system": "DU-145 (prostate)", "experiment": "SRB cytotoxicity assay, DU-145", "format": "cell-based, human", "details": "read-out: GI50 SRB assay DU-145; average of n ≥ 3 independent determinations"}, "[4]": {"test_system": "NCI-H460", "experiment": "SRB cytotoxicity assay, NCI-H460", "format": "cell-based, human", "details": "read-out: GI50 SRB assay NCI-H460; average of n ≥ 3 independent determinations"}, "[5]": {"test_system": "MCF7-luc-GFP-mCherry breast tumor", "experiment": "Dynamic bioluminescence imaging", "format": "in vivo, SCID mice", "details": "for Reduction in bioluminescence as compared to baseline or saline control: 4 h after injection, p<0.05"}, "[6]": {"test_system": "MCF7-luc-GFP-mCherry breast tumor", "experiment": "Histological", "format": "in vivo, SCID mice", "details": "120 mg/kg; 48 h post treatment", "method_in_brief": "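The same MCF7-luc-GFP-mCherry tumour-bearing SCID mice were dosed ip at 120 mg/kg, or with saline. After the 48 h BLI session they were sacrificed and the tumours excised. Tumour cross-sections were stained with H&E, and necrotic (pink) regions were scored against viable (purple) regions relative to the saline control.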"}, "[7]": {"test_system": "SK-OV-3", "details": "read-out: GI50 SRB assay SK-OV-3; ref [13]; cited from earlier work"}, "[8]": {"test_system": "DU-145 (prostate)", "details": "read-out: GI50 SRB assay DU-145; ref [13]; cited from earlier work"}, "[9]": {"test_system": "NCI-H460", "details": "read-out: GI50 SRB assay NCI-H460; ref [13]; cited from earlier work"}, "[10]": {"test_system": "tubulin", "details": "read-out: Inhibition of tubulin polymerization IC50; ref [73]; cited from earlier work"}}, "note": "Where two headings read alike, the source gives them in different places.", "data": [{"smiles": "COc1ccc2c(c1O)CCCC=C2c1cc(OC)c(OC)c(OC)c1", "note": "[KGP18]", "values": [{"measurement": "IC50", "setting": "[1]", "value": 1400, "unit": "nM"}, {"measurement": "GI50", "setting": "[2]", "value": 0.0543, "unit": "nM"}, {"measurement": "GI50", "setting": "[3]", "value": 0.0249, "unit": "nM"}, {"measurement": "GI50", "setting": "[4]", "value": 0.0418, "unit": "nM"}]}, {"smiles": "COc1cc(/C2=C/CCCCc3c2ccc(OC)c3OP(=O)([O-])[O-])cc(OC)c1OC.[Na+].[Na+]", "note": "[Compound 24]", "values": [{"measurement": "Bioluminescence intensity at 24 and 48 h versus baseline", "setting": "[5]; 120 mg/kg ip single dose, 24 and 48 h, p<0.005", "value": "remained significantly below baseline values"}, {"measurement": "Reduction in bioluminescence as compared to baseline or saline control", "setting": "[5]; 120 mg/kg ip single dose", "value": "approximately 80%"}, {"measurement": "Vascular shutdown evidenced by bioluminescence imaging", "setting": "[5]; 120 mg/kg, 4 h post administration, effect continued at 24 and 48 h", "value": "significant vascular shutdown"}, {"measurement": "Tumor necrosis (H&E) as compared with saline control", "setting": "[6]", "value": "much more extensive necrosis"}]}, {"smiles": "COc1ccc(/C=C\\c2cc(OC)c(OC)c(OC)c2)cc1O", "note": "[CA4, combretastatin A-4]", "values": [{"measurement": "GI50", "setting": "[7]", "value": 5.06, "unit": "nM"}, {"measurement": "GI50", "setting": "[8]", "value": 6.02, "unit": "nM"}, {"measurement": "GI50", "setting": "[9]", "value": 5, "unit": "nM"}]}, {"smiles": "COc1ccc(/C=C\\c2cc(OC)c(OC)c(OC)c2)cc1OP(=O)(O)O", "note": "[CA4P, Combretastatin A-4P]", "values": [{"measurement": "Reduction in bioluminescence as compared to baseline or saline control", "setting": "[5]; 120 mg/kg ip single dose", "value": "approximately 80%"}, {"measurement": "IC50", "setting": "[10]", "value": "> 20000", "unit": "nM"}, {"measurement": "Tumor necrosis (H&E) as compared with saline control", "setting": "[6]", "value": "much more extensive necrosis"}]}]}
